Test results as given in ChEMBL document CHEMBL2412964, “Discovery of novel tetrahydro-pyrazolo [4,3-c] pyridines for the treatment of neuropathic pain: synthesis and neuropharmacology” (Eur J Med Chem, 2013).
The source made the active and inactive calls.

Test system: Mus musculus
Assay: Anticonvulsant activity in Swiss albino mouse assessed as protection against picrotoxin-induced seizure at 300 mg/kg, ip administered 30 mins prior to picrotoxin-challenge measured after 4 hrs
Type: functional, organism-based
Set-up: dose 300 mg/kg
Summary of the method: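 Mice, either sex, 20-25 g, given compound i.p. at 30, 100 and 300 mg/kg. Thirty minutes later, picrotoxin 3.15 mg/kg was injected s.c. in 0.01 mL/g body weight. Animals were isolated and watched for 45 min for a threshold convulsion, and protection was scored as its absence. Examined at 0.5 and 4 h. Value reported is the minimum dose active in half or more of the mice (n = 3).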

SMILES: CCN1CCc2c(c(C(C)(C)C)nn2C(=O)Nc2ccc(C)cc2C)C1
- Activity: inactive
